Reference: PubChem BioAssay AID1526 (The Scripps Research Institute Molecular Screening Center, 2009)
The list shows a part of the results. Calls of active or inactive are those of the source.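 Rule for the calls: active = activation above a set limit derived from the earlier primary screen (cut at about 12% in these data); inactive = the rest.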

target: Mucolipin-3 (Homo sapiens) (UniProt Q8TDD5); experiment: activators of mucolipin-3 cation channel – cell-based, HEK293 TRPML3-YFP, Fluo-8 calcium, triplicate, confirmation (AID 1526); details: Fluo-8 calcium fluorescence, at 3 µM, active compounds read high, 100% set by carbachol, 0% by DMSO
Sequence (Q8TDD5 whole entry, looked up): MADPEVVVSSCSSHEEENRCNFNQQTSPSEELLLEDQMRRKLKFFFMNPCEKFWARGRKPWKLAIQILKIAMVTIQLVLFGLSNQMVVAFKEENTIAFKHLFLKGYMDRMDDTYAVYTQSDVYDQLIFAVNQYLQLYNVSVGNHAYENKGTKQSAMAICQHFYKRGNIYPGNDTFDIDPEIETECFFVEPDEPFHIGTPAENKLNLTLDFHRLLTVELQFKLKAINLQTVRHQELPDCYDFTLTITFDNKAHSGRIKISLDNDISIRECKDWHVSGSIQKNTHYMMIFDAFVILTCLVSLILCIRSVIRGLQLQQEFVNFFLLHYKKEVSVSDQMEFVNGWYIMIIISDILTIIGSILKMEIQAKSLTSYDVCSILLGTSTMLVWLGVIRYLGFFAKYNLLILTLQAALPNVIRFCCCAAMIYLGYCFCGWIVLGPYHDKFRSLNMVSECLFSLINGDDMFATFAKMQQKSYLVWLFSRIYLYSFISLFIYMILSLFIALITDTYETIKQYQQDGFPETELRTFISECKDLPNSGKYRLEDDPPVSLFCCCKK
In short: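 Test system: human TRPML3-YFP channel stably expressed in HEK293 cells; Compound: single nominal 3 µM dose per test compound; Incubation: calcium dye loading 1 h at 37 °C, fluorescence read 125 s; Detection: Fluo-8 calcium dye fluorescence; Measure: % activation from peak-to-basal fluorescence ratio, scaled between controls; Repeats: three replicate wells.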

Structure (SMILES)	activation
COc1ccc(-c2noc(CN(C)S(=O)(=O)c3ccc(C)cc3)n2)cc1	111% (active)
CC1(C)CCCC2=C1CC1C(=O)N(c3ccccc3)C(=O)C1C2 (stereo not drawn)	14.2% (active)
COc1ccc(Cl)cc1N(CC(=O)N1CCCCC1)S(C)(=O)=O	71.9% (active)
CCOC(=O)C1=C(NC(=S)NC(=O)c2ccccc2)c2ccccc2CC1(C)C	43.6% (active)
CC1CCCC(C)N1C(=O)CN1CCN(c2nc(-c3ccc(F)cc3)cs2)CC1 (stereo not drawn)	20.4% (active)
CC1=CC(C)(C)N(C(=O)CSc2nnc(-c3ccccc3)o2)c2ccc(C)cc21	48.3% (active)
COc1ccc(S(=O)(=O)N2CCCC2)c(C)c1C	13.6% (active)
C=C(C)Cn1c(C)cc(C)c(S(=O)(=O)c2ccccc2C)c1=O	27.8% (active)
CCOc1ccc(S(=O)(=O)N2CCCCCC2)c2ccccc12	129% (active)
COc1ccccc1N(CC(=O)N1CCCCC1)S(=O)(=O)c1ccccc1	169% (active)
COc1ccc(N(CCC#N)S(=O)(=O)c2ccc(Cl)cc2)cc1	9.45% (inactive)
c1ccc2c(C[n+]3csc4ccccc43)cccc2c1	58% (active)
COc1cc(/C=C(\C#N)c2nc3c(s2)CC(C)CC3)ccc1O (stereo not drawn)	6.5% (inactive)
O=C(CC(O)(C(F)(F)F)C(F)(F)F)Nc1ccc(Cl)c(Cl)c1	13.9% (active)
O=S(=O)(Nc1ccccc1N1CCOCC1)c1ccc(Cl)s1	63% (active)
CCN(CC)S(=O)(=O)c1ccc2c3c(cccc13)C(=O)S2	10.5% (inactive)
Cc1cccc(C)c1N1CCN(S(=O)(=O)N2CCCCC2)CC1	79.3% (active)
CCN(CC)C(=O)CC1(c2ccccc2OC)CCOC(C(C)C)C1 (stereo not drawn)	14.7% (active)
